In PubChem BioAssay AID522 (The Scripps Research Institute Molecular Screening Center, 2006) one finds activation data, which are given here for 64 compounds.

The structures appear in SMILES notation. The campaign covered roughly 65,000 compounds. About 1,200 (1.8%) were called active. Many of the other results were omitted from the sample, so actives are more common in it than they were. A number with no mark means an inactive call.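 How the source made its calls: active means activation above the mean activation of all tested compounds plus 3 SD (cut at about 50% in these data); inactive means the rest.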

Chain of Steroidogenic factor 1 (Homo sapiens) (Q13285 whole entry, looked up, the tested form may be a part): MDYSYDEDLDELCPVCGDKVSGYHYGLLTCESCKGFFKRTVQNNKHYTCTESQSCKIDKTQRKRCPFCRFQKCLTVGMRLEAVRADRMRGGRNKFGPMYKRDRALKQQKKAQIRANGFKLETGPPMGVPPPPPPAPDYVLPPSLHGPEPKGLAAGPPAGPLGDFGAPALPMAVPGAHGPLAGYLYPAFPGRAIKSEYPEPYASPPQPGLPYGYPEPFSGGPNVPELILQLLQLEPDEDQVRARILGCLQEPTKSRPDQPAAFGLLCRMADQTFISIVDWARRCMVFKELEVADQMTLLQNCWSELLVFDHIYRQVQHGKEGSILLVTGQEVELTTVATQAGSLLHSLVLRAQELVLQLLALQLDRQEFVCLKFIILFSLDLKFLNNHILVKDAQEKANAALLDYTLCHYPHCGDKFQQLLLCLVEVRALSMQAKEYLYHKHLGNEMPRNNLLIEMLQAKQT

The target of the experiment is Steroidogenic factor 1 (Homo sapiens) (UniProt Q13285). In words: activators of human SF-1, primary screen, cell-based, CHO-K1, Gal4-SF-1 LBD, luciferase luminescence (AID 522). Particulars: CHO-K1 Gal4-SF-1 LBD luciferase reporter; at 10 µM; active compounds read high; % increase over DMSO SF-1-specific signal. An outline of the steps:
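Test system: CHO-K1 cells co-transfected with Gal4 DBD–human SF-1 LBD, 5xGal4 luciferase reporter. Quantity: 4,000 cells per well. Compound: 10 µM only. Incubation: compound added 1 h post-seeding, 20 h exposure at 37 °C, 5% CO2. Detection: SteadyLite luciferase luminescence. Replication: one test per compound.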
Regarding `O=C(O)CSCc1nc2ccccc2s1`, the activation was 15.5%.

With `CCCCC(CCC(=O)Nc1ccc(C(=O)OCC)cc1)C(=O)O` (centres undefined), the activation is -8.4%. Turning to `O=C(Nc1ccccc1C(F)(F)F)c1cc(-c2ccc(O)cc2)on1`, the activation is 64.4% (active). Regarding `CCCC(=O)Nc1cccc(-c2cn3ccsc3n2)c1`, the activation was 45.8%. As to `CCCCOC(=O)c1ccc(N2C(=O)CC(N3CCN(C/C=C/c4ccccc4)CC3)C2=O)cc1` (centres undefined), the activation was -6.3%.

Regarding `COc1ccc(N(C(=O)c2cccnc2)S(=O)(=O)c2ccc3c(c2)n(C)c(=O)n3C)cc1`, the activation was -24.3%. For the compound `CC(Cc1cccs1)NC(=O)NC1CCCCC1` (centres undefined), the activation is 41.1%.

On to `CC(C)C(=O)Nc1cccc(C(=O)Nc2ccc3c(c2)OCO3)c1`, for which the activation is 55% (active).

Consider `COc1ccc2c(c1)CCc1c(C(=O)Nc3c(C)n(C)n(-c4ccccc4)c3=O)noc1-2`, for which the activation is -6%. Take `COc1ccc(-c2cn3ccsc3n2)cc1`: the activation is 53.3% (active).

With `CCCC(=O)N=c1sc2cccc(F)c2n1C`, the activation is 17.9%. For the compound `CCc1ccccc1NC(=O)c1cccs1`, the activation was -5.6%.

With `Cn1c(=O)n(C)c2cc(C(=O)Nc3ccc4c(c3)OCO4)ccc21`, the activation was 21.2%. On to `COc1ccc(S(=O)(=O)N2CCCC(C(=O)Nc3ccc(NC(=O)c4ccccn4)cc3)C2)cc1` (centres undefined), for which the activation was 63.3% (active).

As for `Cc1nc2nc(SCC(=O)NCc3ccco3)nn2c(C)c1Cc1ccccc1`, the activation is 5.7%.

Take `O=C(CSCc1cccs1)N1CCCC1`: the activation was 60.5% (active). Consider `CN(c1ccc(C(=O)N2CCc3ccccc3C2)cc1)S(C)(=O)=O`, for which the activation is 22.9%.

As for `CCOC(=O)C1CCCCN1Cc1ccc(OC)c(OC)c1OC` (centres undefined), the activation was -21.3%. Regarding `CCOC(=O)c1ccccc1NC(=O)CC1Nc2ccccc2NC1=O` (centres undefined), the activation was 3.2%. On to `N#Cc1c(NC(=O)CCCN2C(=O)c3ccccc3C2=O)oc(-c2ccccc2)c1-c1ccccc1`, for which the activation is 12.7%. `CCOc1ccc2cc(C#N)c(SCC(=O)OC)nc2c1`: the activation was 26.5%. For `N#Cc1nc(Cc2ccccc2)oc1NCCc1ccccc1` the value was 63.4% (active); for `CCOC(=O)N1CCN(C(=O)C2CCN(S(C)(=O)=O)CC2)CC1`, 10.2%; for `OC(COc1ccc2ccccc2c1)CN1CCOCC1` (centres undefined), 39.4%. `Cc1ccc(C2CC(=O)NC(SCC(=O)OCc3ccccc3)=C2C#N)o1` (centres undefined): the activation is -4.2%.

For `Cc1ccc(-n2nc3cc(Cl)c(NC(=O)c4ccco4)cc3n2)cc1`, the activation is 70.4% (active).

As to `O=C(NCc1ccco1)c1nc(-c2ccccc2)n(-c2ccccc2)n1`, the activation is -4.9%.

In the case of `CCOC(=O)C1Cn2c(nc3c(c2=O)C(C)(CC)Cc2ccccc2-3)S1` (centres undefined), the activation is -8.9%. In the case of `COc1ccccc1Nc1ncnc2c1oc1ccccc12`, the activation is 91.8% (active). On to `C=C(C)CSc1nc(N)c2c3c(sc2n1)CCC3`, for which the activation is 51.5% (active).

Turning to `N#CC(=C1SC=CS1)c1nc(-c2ccccc2)cs1`, the activation was 80.9% (active).

As to `C=CCn1c(C)cc(C(=O)CN2C(=O)c3ccccc3C2=O)c1C`, the activation was 27.3%. For `O=C(Cn1nnc(-c2ccccc2)n1)NCc1ccccc1` the value was 8.3%. Turning to `Clc1ccc(Cc2nnc(-c3cccs3)o2)cc1`, the activation was 59.5% (active). With `COc1ccccc1Cc1nc(-c2ccc(C)cc2)no1`, the activation is 16.4%. Turning to `Cc1c(C(=O)NCC2CCCO2)sc2nc(-c3ccccc3)cn12` (centres undefined), the activation was 9%.

On to `O=C(O)CCC(=O)N(Cc1ccco1)c1nc(-c2ccccc2)cs1`, for which the activation was 9.9%.

For the compound `Cc1cc(C(=O)NCCCc2ccccc2)no1`, the activation is 16.8%. Under `c1ccc(-c2nnc3n2NC(c2ccc4c(c2)OCO4)S3)cc1` (centres undefined) stands -14.9%. Take `COc1ccc2[nH]c(=O)c(-c3noc(-c4ccc(F)cc4)n3)cc2c1`: the activation is -0.1%. Under `CCc1nnc(NC(=O)CSc2nnc(COc3ccc(C#N)cc3)n2-c2ccccc2)s1` stands 0.6%; under `Cc1nc2ccc(C(=O)N3CCSCC3)cc2s1`, 0.4%.

On to `Cc1ccc(C(=O)Nc2nnc(-c3cccs3)s2)cc1C`, for which the activation is 80.9% (active). For `Cc1cc(NC(=O)c2cnn3cccnc23)n(-c2ccccc2)n1` the value was 2.1%; for `CN(C(=O)COc1ccccc1)c1nnc(-c2ccncc2)s1`, -6.7%; for `CCOc1cc(C(=O)Nc2ncccn2)cc(OCC)c1OCC`, -1.3%.

On to `Cc1ccc(C(=O)CSc2nc3ccccc3c(=O)n2N)o1`, for which the activation was 32.8%. Under `COc1ccccc1N1CCN(C(=O)c2cc(-c3ccc(Br)cc3)on2)CC1` stands 3.2%; under `COc1ccccc1NC(=O)CSc1nnc(-c2ccoc2C)n1CCc1ccccc1`, -3.3%; under `CC(C)c1ccc(NC(=O)NC2CCCCC2)cc1`, 100% (active). Consider `COc1cc(-c2nc(-c3ccncc3)no2)cc(OC)c1OC`, for which the activation was -2.5%. For the compound `CCCc1[nH]nc2c1C(c1c(C)nn(-c3ccccc3)c1Cl)C(C#N)=C(N)O2` (centres undefined), the activation was 6.3%.

Regarding `Cc1ccnc(NC(=O)c2ccc(NC(=O)c3ccco3)cc2)c1`, the activation was 46.9%. As for `CC1C(c2ccccc2)=[N+]([O-])C2(CCCC2)N1O` (centres undefined), the activation was 18.6%. For `CCn1c(COc2ccc(OC)cc2)nnc1SCC(=O)Nc1cc(OC)ccc1OC` the value was -13.5%; for `CC(=O)Nc1ccc(S(=O)(=O)N2CCN(CCCOc3cc(C)ccc3C)CC2)cc1`, -14.5%. `O=C(COc1cccc(-n2cnnn2)c1)NCCC1=CCCCC1`: the activation was -3.3%. For `CCOC(=O)C1CCc2nc3ccccc3c(=O)n21` (centres undefined) the value was 2.2%; for `O=C(O)CSCNC(=O)CC12CC3CC(CC(C3)C1)C2`, -5.6%. Consider `COc1ccccc1N=C1SC(C)CN1C(=O)C1CCC1` (centres undefined), for which the activation is 1.8%. On to `CCc1nnc(NC(=O)c2c(O)c3c([nH]c2=O)CCCC3)s1`, for which the activation was 29.1%. Turning to `CN(C)Cc1c(C#N)c2ccccc2n1C`, the activation was -11.9%. Consider `CSC1=NCCN1C(=O)c1ccc(S(=O)(=O)N2CCOCC2)cc1`, for which the activation was -27.8%.

On to `Cn1c(=NC(=O)CSCC(=O)N2CCCCC2)sc2ccccc21`, for which the activation is 8.9%.
